Test results from ChEMBL document CHEMBL1128310, “Antitumor imidazotetrazines. 32. Synthesis of novel imidazotetrazinones and related bicyclic heterocycles to probe the mode of action of the antitumor drug temozolomide” (J Med Chem, 1995).

How the values were obtained:
[1] = test system: GM892A cell line; experiment: (§1) In vitro cytotoxicity against human lymphoblastoid cell (GM892 A); assay type: functional, cell-based
[2] = test system: Raji; experiment: In vitro cytotoxicity against Raji cell line; assay type: functional, cell-based; settings: Homo sapiens
[3] = Ratio of cytotoxicity against Raji cells to that of GM892 A cells.; assay type: functional
[4] = test system: TLX-5; experiment: In vitro cytotoxicity against mouse TLX5 lymphoma cells; assay type: functional, cell-based
Summary of the method: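 Mouse TLX5 lymphoma cells in exponential growth at 2×10^4 cells/mL in RPMI 1640 with 15% FCS, given drug in DMSO, triplicate wells per concentration, 72 h at 37 °C under 5% CO2. Electronic cell counting; percent of DMSO-control growth plotted and IC50 (μM) calculated.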

[5] = test system: GM892A cell line; experiment: as §1; assay type: functional, cell-based; remark: listed apart in the source
Summary of the method: (§2)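 Mer⁻ GM892A cells in RPMI 1640 with 10% FCS and 1% L-glutamine, seeded at 0.8×10^5 cells/mL and exposed to a range of concentrations in DMSO (≤0.5%) for 72 h. At least three populations per concentration; duplicate cell counts after subtracting the seed number. Growth compared with solvent controls and IC50 (μM) derived.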

[6] = test system: GM892A cell line; experiment: In vitro cytotoxicity against human lymphoblastoid cell line (GM892 A); assay type: functional, cell-based; summary of the method: as §2
[7] = Mean rate constant for the hydrolysis of compound in buffers at pH 7.4, at 37 degrees Celsius in incubation mixture - d(A)-d(T) (1:1); assay type: ADME; settings: buffer
Summary of the method: (§3)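 Compound incubated at 37 °C in 0.1 M phosphate or 0.1 M sodium cacodylate buffer (pH 7.4 or 6.5) with homopolymer oligonucleotide or GMP/CMP, as equimolar nucleotide bases or 10-fold molar excess of bases. Parent peak followed by HPLC for about three half-lives. Pseudo-first-order k from log(peak area) versus time, at least 10 points per run, averaged over replicate runs.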

[8] = Half life for the hydrolysis of compound in buffers at pH 7.4, at 37 degrees Centigrade in incubation mixture - 5'-GMP/5'-CMP (1:1); assay type: ADME; settings: buffer with 5'-GMP/5'-CMP (1:1)
Summary of the method: (§4)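 Compound incubated at 37 °C in 0.1 M phosphate or 0.1 M sodium cacodylate buffer (pH 7.4 or 6.5) with homopolymer oligonucleotide or GMP/CMP, as equimolar nucleotide bases or 10-fold molar excess of bases. Loss of parent was followed by HPLC (0.5% acetic acid in water/methanol 70:30) over about three half-lives. Pseudo-first-order k from log peak area versus time; t1/2 = 0.693/mean k.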

[9] = Half life for the hydrolysis of compound in buffers at pH 7.4, at 37 degrees Celsius in incubation mixture - d(A)-d(T) (1:1); assay type: ADME; settings: buffer with d(A)-d(T) (1:1); summary of the method: as §4
[10] = Half life for the hydrolysis of compound in buffers at pH 7.4, at 37 degrees Celsius in incubation mixture - d(G)-d(C) (1:1); assay type: ADME; settings: buffer with d(G)-d(C) (1:1); summary of the method: as §4
[11] = Mean rate constant for the hydrolysis of compound in buffers at pH 7.4, at 37 degrees Celsius in incubation mixture - d(A)-d(T) (10:1); settings: buffer
[12] = Mean rate constant for the hydrolysis of compound in buffers at pH 7.4 at 37 degrees Centigrade in incubation mixture - d(A)-d(T) (10:!); assay type: ADME; settings: buffer; summary of the method: as §3
[13] = Half life for the hydrolysis of compound in buffers at pH 6.5, at 37 degrees Celsius in incubation mixture - d(G)-d(C) (10:1); assay type: ADME; summary of the method: as §4
[14] = Mean rate constant for the hydrolysis of compound in buffers at pH 7.4, at 37 degrees Celsius in incubation mixture - 5'-GMP/5'-CMP (1:1); assay type: ADME; settings: buffer; summary of the method: as §3
[15] = Half life for the hydrolysis of compound in buffers at pH 6.5, at 37 degrees Celsius in incubation mixture - d(A)-d(T) (10:1); assay type: ADME; summary of the method: as §4
[16] = Mean rate constant for the hydrolysis of compound in buffers at pH 7.4, at 37 degrees Celsius in incubation mixture - d(G)-d(C) (1:1); assay type: ADME; settings: buffer; summary of the method: as §3
[17] = Half life for the hydrolysis of compound in buffers at pH 7.4, at 37 degrees Centigrade in incubation mixture - d(G)-d(C) (10:1); assay type: ADME; summary of the method: as §4
[18] = Half life for the hydrolysis of compound in buffers at pH 7.4 at 37 degrees Celsius in incubation mixture - d(A)-d(T) (10:!); assay type: ADME; settings: buffer with d(A)-d(T) (10:1); summary of the method: as §4
[19] = Half life for the hydrolysis of compound in buffers at pH 7.4, at 37 degrees Celsius in incubation mixture - d(A)-d(T) (10:1); settings: buffer with d(A)-d(T) (10:1)
[20] = test system: GM892A cell line; experiment: In vitro cytotoxicity against human lymphoblast cell line (GM892 A).; assay type: functional, cell-based; summary of the method: as §2

CN(N=O)C(N)=O.Cl.Cl.Cl
IC50 [1]: 35 µM | IC50 [2]: 259 µM | Ratio [3]: 7.4

Nc1nc(O)cc(-c2ccc(NC(=O)c3ncn4c(=O)n(CCCl)nnc34)cc2)n1
IC50 [4]: 25 µM

NC(=O)c1cccc2c(=O)n(-c3ccccc3)nnc12
IC50 [4]: > 500 µM

Cn1nnc2c(C(N)=O)cnn2c1=O
IC50 [1]: 5.3 µM | IC50 [2]: 270 µM | Ratio [3]: 51

CNC(=O)c1nnc2c(O)n(C)nnc1-2
IC50 [1]: > 500 µM | IC50 [2]: > 500 µM

Cn1nnc2c(C(N)=O)cccc2c1=O
IC50 [4]: > 500 µM

NC(=O)c1ccc2c(=O)n(CCCl)nnc2c1
IC50 [4]: 350 µM

O=C(O)c1ncn2c(=O)n(CCCl)nnc12
IC50 [4]: 15.8 µM

Cn1nnc2c(C(=O)NCCCN(CCCN)CCCCN)ncn2c1=O
IC50 [1]: > 500 µM | IC50 [2]: > 500 µM

NC(=O)c1ccc2c(=O)n(-c3ccccc3)nnc2c1
IC50 [4]: 140 µM

CCn1nnc2cc(C(N)=O)ccc2c1=O
IC50 [4]: 108 µM

Cn1nnc2cc(C(N)=O)ccc2c1=O
IC50 [4]: 380 µM

NC(=O)c1cccc2c(=O)n(CCCl)nnc12
IC50 [4]: 225 µM

NC(=O)c1ccc(NC(=O)c2ncn3c(=O)n(CCCl)nnc23)cc1
IC50 [4]: 37 µM

NC(=O)c1ccccc1NC(=O)c1ncn2c(=O)n(CCCl)nnc12
IC50 [4]: 13 µM

NC(=O)Cn1nnc2c(C(N)=O)cccc2c1=O
IC50 [4]: > 500 µM

NC(=O)c1cccc2c(O)nnnc12
IC50 [4]: 400 µM

NC(=O)c1cccc(NC(=O)c2ncn3c(=O)n(CCCl)nnc23)c1
IC50 [4]: 35 µM

NC(=O)c1ccc(NC(=O)c2ncn3c(=O)n(CCCl)nnc23)c(C(N)=O)c1
IC50 [4]: 375 µM

CCn1nnc2c(C(N)=O)ncn2c1=O
IC50 [1]: 180 µM | IC50 [2]: 435 µM | Ratio [3]: 2.4

CCn1nnc2c(C(N)=O)cccc2c1=O
IC50 [4]: 325 µM

O=C(Nc1ccccc1)c1ncn2c(=O)n(CCCl)nnc12
IC50 [4]: 1.25 µM

CN(C)/N=N/c1[nH]cnc1C(N)=O [DACARBAZINE]
IC50 [2]: 128 µM | Ratio [3]: 9 | IC50 [5]: 14 µM

NC(=O)c1ncn2c(=O)n(CCCl)nnc12 [MITOZOLOMIDE]
IC50 [6]: 4.8 µM | Mean rate constant [7]: 0.00915 min⁻¹ | half-life [8]: 70.8 min | IC50 [2]: 39 µM | half-life [9]: 75.8 min | half-life [10]: 73.3 min | Mean rate constant [11]: 0.00932 min⁻¹ | Mean rate constant [12]: 0.0122 min⁻¹ | T1/2 ([13]; buffer): 344.8 min | half-life ([13]; buffer with d(G)-d(C) (10:1)): 450 min | Mean rate constant [14]: 0.00979 min⁻¹ | T1/2 ([15]; buffer): 346.6 min | half-life ([15]; buffer with d(A)-d(T) (10:1)): 447 min | Mean rate constant [16]: 0.0094 min⁻¹ | T1/2 ([17]; buffer): 56.8 min | half-life ([17]; buffer with d(G)-d(C) (10:1)): 76.1 min | half-life [18]: 56.8 min | IC50 [4]: 2.5 µM | half-life [19]: 74.4 min | Ratio [3]: 8.1

Cn1nnc2c(C(N)=O)ncn2c1=O [TEMOZOLOMIDE]
IC50 [2]: 175 µM | IC50 [4]: 5 µM | IC50 [20]: 7.6 µM | Ratio [3]: 23
